From ChEMBL document CHEMBL1152281, “2-Alkylamino- and alkoxy-substituted 2-amino-1,3,4-oxadiazoles-O-Alkyl benzohydroxamate esters replacements retain the desired inhibition and selectivity against MEK (MAP ERK kinase)” (Bioorg Med Chem Lett, 2008)
Values after ≈ are worked out from the molar mass of the structure shown. Values belong to the molecule of their own block, whether it stands above or below them. Active and inactive are the calls of the source. The calls are words filed in the database; no cut-off is given here.

Key:
[1] = Metabolic stability in human liver microsomes assessed as half life
[2] = Solubility in sodium phosphate buffer at pH 6.5 by HPLC
Colon 26 [3] = assay: Antitumor activity against mouse Colon 26 cells implanted in mouse at 100 mg/kg, po administered BID on day 9 to day 15; type: functional
Colon 26 [4] = assay: Antitumor activity against mouse Colon 26 cells implanted in mouse assessed as <62 mg decrease in tumor mass at 100 mg/kg, po administered BID on day 9 to day 15; type: functional, organism-based; set-up: dose 100 mg/kg
Mus musculus [5] = assay: Toxicity in mouse Colon 26 cells implanted mouse assessed as body weight loss at 100 mg/kg, po administered BID on day 9 to day 15; type: organism-based; set-up: dose 100 mg/kg, route oral; settings: in vivo
Method in brief: (§1)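 Mice bearing subcutaneous Colon 26 tumours were gavaged daily or BID on days 9–15 (3 per group). Toxicity was taken as maximum treatment-related weight loss, expressed as percent of mean group weight at initial treatment, with the day of maximum loss recorded; a net weight gain is noted as "+". Vehicle was 5% EtOH + 5% Tween 80 in saline.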

Colon 26 [6] = assay: Antitumor activity against mouse Colon 26 cells implanted in mouse assessed as 50% decrease in tumor mass at 100 mg/kg, po administered BID on day 9 to day 15; type: functional, organism-based; set-up: dose 100 mg/kg
Colon 26 [7] = assay: Antitumor activity against mouse Colon 26 cells implanted in mouse at 50 mg/kg, po administered BID on day 9 to day 15; type: functional
Mus musculus [8] = assay: Toxicity in mouse Colon 26 cells implanted mouse assessed as increase in body weight at 100 mg/kg, po administered on day 9 to day 15; type: organism-based; set-up: dose 100 mg/kg, route oral; settings: in vivo; method in brief: as §1
Colon 26 [9] = assay: Antitumor activity against mouse Colon 26 cells implanted in mouse at 150 mg/kg, po administered BID on day 9 to day 15; type: functional
Colon 26 [10] = assay: Antitumor activity against mouse Colon 26 cells implanted in mouse assessed as 50% decrease in tumor mass at 50 mg/kg, po administered BID on day 9 to day 15; type: functional, organism-based; set-up: dose 50 mg/kg
Mus musculus [11] = assay: Toxicity in mouse Colon 26 cells implanted mouse assessed as increase in body weight at 100 mg/kg, po administered BID on day 9 to day 15; type: organism-based; set-up: dose 100 mg/kg, route oral; settings: in vivo; method in brief: as §1
Colon 26 [12] = assay: Antitumor activity against mouse Colon 26 cells implanted in mouse at 300 mg/kg, po administered on day 9 to day 15; type: functional
Colon 26 [13] = assay: Antitumor activity against mouse Colon 26 cells implanted in mouse assessed as <62 mg decrease in tumor mass at 300 mg/kg, po administered on day 9 to day 15; type: functional, organism-based; set-up: dose 300 mg/kg
Mus musculus [14] = assay: Ex vivo inhibition of MEK in mouse Colon 26 cells implanted mouse assessed as suppression of ERK-phosphorylation at 12.5 mg/kg, po after 10 hrs by Western blot; type: functional, organism-based; set-up: dose 12.5 mg/kg
Method in brief: (§2)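 Mice bearing subcutaneous colon 26 tumours received a single oral dose. At each time point tumours were excised, and p-ERK levels were measured by Western blot against vehicle-treated controls.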

Mus musculus [15] = assay: Toxicity in mouse Colon 26 cells implanted mouse assessed as increase in body weight at 50 mg/kg, po administered BID on day 9 to day 15; type: organism-based; set-up: dose 50 mg/kg, route oral; settings: in vivo; method in brief: as §1
Mus musculus [16] = assay: Toxicity in mouse Colon 26 cells implanted mouse assessed as body weight loss at 150 mg/kg, po administered BID on day 9 to day 15; type: organism-based; set-up: dose 150 mg/kg, route oral; settings: in vivo; method in brief: as §1
Colon 26 [17] = assay: Antitumor activity against mouse Colon 26 cells implanted in mouse at 100 mg/kg, po administered on day 9 to day 15; type: functional
Colon 26 [18] = assay: Antitumor activity against mouse Colon 26 cells implanted in mouse assessed as <62 mg decrease in tumor mass at 50 mg/kg, po administered BID on day 9 to day 15; type: functional, organism-based; set-up: dose 50 mg/kg
Mus musculus [19] = assay: Toxicity in mouse Colon 26 cells implanted mouse assessed as body weight loss at 200 mg/kg, po administered on day 9 to day 15; type: organism-based; set-up: dose 200 mg/kg, route oral; settings: in vivo; method in brief: as §1
Mus musculus [20] = assay: Ex vivo inhibition of MEK in mouse Colon 26 cells implanted mouse assessed as suppression of ERK-phosphorylation at 100 mg/kg, po after 10 hrs by Western blot; type: functional, organism-based; set-up: dose 100 mg/kg; method in brief: as §2
Colon 26 [21] = assay: Antitumor activity against mouse Colon 26 cells implanted in mouse assessed as <62 mg decrease in tumor mass at 150 mg/kg, po administered BID on day 9 to day 15; type: functional, organism-based; set-up: dose 150 mg/kg
Mus musculus [22] = assay: Toxicity in mouse Colon 26 cells implanted mouse assessed as body weight loss at 300 mg/kg, po administered on day 9 to day 15; type: organism-based; set-up: dose 300 mg/kg, route oral; settings: in vivo; method in brief: as §1
Colon 26 [23] = assay: Antitumor activity against mouse Colon 26 cells implanted in mouse at 200 mg/kg, po administered on day 9 to day 15; type: functional
Colon 26 [24] = assay: Antitumor activity against mouse Colon 26 cells implanted in mouse assessed as <62 mg decrease in tumor mass at 100 mg/kg, po administered on day 9 to day 15; type: functional, organism-based; set-up: dose 100 mg/kg

SMILES: O=C(NOCC1CC1)c1ccc(F)c(F)c1Nc1ccc(I)cc1Cl [CI-1040]
LCK (Colon 26 [3]): 0.1
half-life [1]: 8 min
Activity (Colon 26 [4]): inactive
Activity (Mus musculus [5]): 4.8%
Activity (Colon 26 [6]): inactive

SMILES: Fc1cc(I)ccc1Nc1c(-c2nnc(NCCCN3CCOCC3)o2)ccc(F)c1F
half-life [1]: 40 min
solubility [2]: < 3 µg/mL

SMILES: CNCCNc1nnc(-c2ccc(F)c(F)c2Nc2ccc(I)cc2F)o1
LCK (Colon 26 [7]): 0.1
Activity (Mus musculus [8]): Toxic
LCK (Colon 26 [9]): 0.4
LCK (Colon 26 [3]): 0.2
Activity (Colon 26 [10]): inactive
half-life [1]: 40 min
Activity (Mus musculus [11]): Toxic
solubility [2]: 6.7 µg/mL (≈ 13.7 µM)
Activity (Colon 26 [4]): Active
LCK (Colon 26 [12]): 0.3
Activity (Colon 26 [13]): Active
Activity (Mus musculus [14]): Active
Activity (Mus musculus [15]): Toxic
Activity (Mus musculus [16]): 4%
LCK (Colon 26 [17]): 0
Activity (Colon 26 [18]): inactive
Activity (Mus musculus [19]): 0.1%
Activity (Mus musculus [20]): Active
Activity (Colon 26 [21]): Active
Activity (Mus musculus [22]): 4.5%
LCK (Colon 26 [23]): 0.3
Activity (Colon 26 [24]): inactive

SMILES: Nc1nnc(-c2ccc(F)c(F)c2Nc2ccc(I)cc2F)o1
solubility [2]: < 3 µg/mL

SMILES: CCN(CC)CCCNc1nnc(-c2ccc(F)c(F)c2Nc2ccc(I)cc2F)o1
half-life [1]: 40 min
solubility [2]: < 3 µg/mL

Other lines, results leading:

half-life [1]: 35 min
solubility [2]: < 3 µg/mL
SMILES: COCCCNc1nnc(-c2ccc(F)c(F)c2Nc2ccc(I)cc2F)o1

half-life [1]: 40 min
solubility [2]: < 3 µg/mL
SMILES: OCCCCNc1nnc(-c2ccc(F)c(F)c2Nc2ccc(I)cc2F)o1

half-life [1]: 40 min
solubility [2]: < 3 µg/mL
SMILES: OCCCCCNc1nnc(-c2ccc(F)c(F)c2Nc2ccc(I)cc2F)o1

half-life [1]: 40 min
solubility [2]: < 3 µg/mL
SMILES: OCCNc1nnc(-c2ccc(F)c(F)c2Nc2ccc(I)cc2F)o1

half-life [1]: 40 min
solubility [2]: < 3 µg/mL
SMILES: OCCCNc1nnc(-c2ccc(F)c(F)c2Nc2ccc(I)cc2F)o1

half-life [1]: 40 min
solubility [2]: < 3 µg/mL
SMILES: NCCNc1nnc(-c2ccc(F)c(F)c2Nc2ccc(I)cc2F)o1

half-life [1]: 40 min
solubility [2]: 5.4 µg/mL (≈ 11 µM)
SMILES: NCCCNc1nnc(-c2ccc(F)c(F)c2Nc2ccc(I)cc2F)o1
